Results from ChEMBL document CHEMBL3745695, “Novel Hits in the Correction of ΔF508-Cystic Fibrosis Transmembrane Conductance Regulator (CFTR) Protein: Synthesis, Pharmacological, and ADME Evaluation of Tetrahydropyrido[4,3-d]pyrimidines for the Potential Treatment of Cystic Fibrosis” (J Med Chem, 2015).
Values after ≈ are worked out from the molar mass of the structure shown. Active and inactive are the calls of the source. The calls are words filed in the database; no cut-off is given here.

Experiments:
[1] = Solubility of the compound in 50 mM ammonium acetate buffer at 250 uM at pH 7.4 after 24 hrs by UPLC/UV/TOF-MS analysis; type: physicochemical; settings: 50 mM ammonium acetate buffer, pH 7.4
Summary of the method: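 From 10 mM DMSO stock, 250 μM in 50 mM ammonium acetate pH 7.4 (2.5% DMSO final). Shaken 24 h at room temperature, filtered, diluted 1:2. UPLC/UV (254 nm) quantified against a 250 μM standard in acetonitrile/buffer.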

[2] = Permeability of compound at 10 uM after 4 hrs by PAMPA; type: ADME
Summary of the method: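 PAMPA with porcine brain lipid (2% w/v in dodecane). Compound 10 μM in HBSS/Hepes pH 7.4 in the donor well, 4 h at 37 °C and 80% humidity, warfarin membrane-integrity control. Donor and acceptor concentrations by UPLC-MS-TOF; effective permeability Pe calculated.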

[3] = biological target: CYP3A4 (Homo sapiens, UniProt P08684); assay: Metabolic stability assessed as recombinant human CYP3A4-mediated drug degradation by measuring compound remaining incubated for 1 hr by MS analysis; type: ADME; settings: read-out: Stability
Summary of the method: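 Recombinant hCYP3A4 at 20 pmol/mL, compound at 1 μM final with 0.25% organic solvent. 1 h at 37 °C with or without NADPH regenerating system, acetonitrile stop. Reported as % remaining by MS, NADPH sample versus the no-NADPH control.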

[4] = system: Cystic fibrosis transmembrane conductance regulator (Homo sapiens), P13569 [F508del]; assay: (§1) Corrector activity at human CFTR F508 deletion mutant expressed in FRT cells incubated for 25 mins with forskolin by YFP-based fluorescence analysis relative to control; type: cell-based
Summary of the method: (§2)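 FRT cells co-expressing ΔF508-CFTR and YFP-H148Q/I152L, grown 18–24 h at 37 °C, then 18–24 h at 37 °C with test compound. Then 25 min in PBS with forskolin (20 μM) plus genistein (50 μM). Iodide injected (final 100 mM) with a 14-s read. Exponential fit of the final 11 s gave dF/dt. EC50/Emax from dose–response, normalized to DMSO (0%) and positive control (100%). Mean of 2–3 experiments.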

[5] = system: Cystic fibrosis transmembrane conductance regulator (Homo sapiens), P13569 [F508del]; assay: (§3) Corrector activity at human CFTR F508 deletion mutant expressed in human A549 cells incubated for 25 mins by YFP-based fluorescence analysis; type: cell-based
Summary of the method: (§4)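 A549 cells stably co-expressing ΔF508-CFTR and YFP-H148Q/I152L, cultured in DMEM/F-12. Corrector treatment 18–24 h at 37 °C, then 25 min forskolin (20 μM) plus genistein (50 μM). Iodide injected (final 100 mM). Initial slope dF/dt taken from an exponential fit of the final 11 s. EC50/Emax from dose–response. Mean of 2–3 independent experiments.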

[6] = biological target: T1, Cystic fibrosis transmembrane conductance regulator (Homo sapiens, UniProt P13569, F508DEL); assay: as §1; type: cell-based; summary of the method: as §2
[7] = biological target: T1, Cystic fibrosis transmembrane conductance regulator; assay: as §3; type: cell-based; summary of the method: as §4

Chain of Cystic fibrosis transmembrane conductance regulator (Homo sapiens), P13569 [F508del] (P13569 as listed by the source): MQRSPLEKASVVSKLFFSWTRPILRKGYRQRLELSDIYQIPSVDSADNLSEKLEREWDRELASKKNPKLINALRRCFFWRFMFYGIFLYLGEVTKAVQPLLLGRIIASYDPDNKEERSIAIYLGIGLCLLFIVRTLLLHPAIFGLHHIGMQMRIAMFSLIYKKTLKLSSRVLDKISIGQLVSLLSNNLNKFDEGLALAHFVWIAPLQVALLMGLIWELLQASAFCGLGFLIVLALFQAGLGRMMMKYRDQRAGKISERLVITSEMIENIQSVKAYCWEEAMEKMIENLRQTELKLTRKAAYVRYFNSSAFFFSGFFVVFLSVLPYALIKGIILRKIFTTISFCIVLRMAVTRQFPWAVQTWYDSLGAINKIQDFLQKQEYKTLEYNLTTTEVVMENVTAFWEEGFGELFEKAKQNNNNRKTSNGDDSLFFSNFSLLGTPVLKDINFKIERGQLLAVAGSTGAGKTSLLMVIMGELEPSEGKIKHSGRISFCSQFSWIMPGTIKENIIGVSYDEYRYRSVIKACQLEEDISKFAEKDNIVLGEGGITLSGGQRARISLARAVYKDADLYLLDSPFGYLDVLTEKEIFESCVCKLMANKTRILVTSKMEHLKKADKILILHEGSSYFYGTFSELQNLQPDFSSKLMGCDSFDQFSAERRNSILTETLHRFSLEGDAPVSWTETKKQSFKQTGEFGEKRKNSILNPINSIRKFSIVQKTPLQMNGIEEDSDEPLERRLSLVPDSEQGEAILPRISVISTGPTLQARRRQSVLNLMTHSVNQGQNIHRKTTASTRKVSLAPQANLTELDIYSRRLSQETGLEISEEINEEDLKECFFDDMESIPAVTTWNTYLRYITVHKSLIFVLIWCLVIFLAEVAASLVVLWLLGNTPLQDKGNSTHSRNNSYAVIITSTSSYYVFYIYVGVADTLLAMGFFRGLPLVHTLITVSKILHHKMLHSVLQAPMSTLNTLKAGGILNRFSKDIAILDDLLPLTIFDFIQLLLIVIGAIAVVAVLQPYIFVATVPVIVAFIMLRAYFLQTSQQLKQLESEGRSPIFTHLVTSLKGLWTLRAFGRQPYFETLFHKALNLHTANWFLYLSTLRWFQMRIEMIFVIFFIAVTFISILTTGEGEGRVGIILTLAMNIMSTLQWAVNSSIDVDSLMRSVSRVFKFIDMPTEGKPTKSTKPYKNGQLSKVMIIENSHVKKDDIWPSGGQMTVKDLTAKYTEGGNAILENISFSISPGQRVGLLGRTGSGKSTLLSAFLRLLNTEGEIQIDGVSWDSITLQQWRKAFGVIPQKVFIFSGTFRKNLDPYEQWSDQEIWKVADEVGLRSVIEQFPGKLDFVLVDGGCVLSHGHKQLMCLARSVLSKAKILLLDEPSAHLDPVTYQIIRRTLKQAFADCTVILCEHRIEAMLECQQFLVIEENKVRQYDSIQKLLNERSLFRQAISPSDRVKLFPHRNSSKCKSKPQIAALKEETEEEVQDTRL
T1 sequence (P13569 as listed by the source): as above
Chain of CYP3A4 (P08684 whole entry): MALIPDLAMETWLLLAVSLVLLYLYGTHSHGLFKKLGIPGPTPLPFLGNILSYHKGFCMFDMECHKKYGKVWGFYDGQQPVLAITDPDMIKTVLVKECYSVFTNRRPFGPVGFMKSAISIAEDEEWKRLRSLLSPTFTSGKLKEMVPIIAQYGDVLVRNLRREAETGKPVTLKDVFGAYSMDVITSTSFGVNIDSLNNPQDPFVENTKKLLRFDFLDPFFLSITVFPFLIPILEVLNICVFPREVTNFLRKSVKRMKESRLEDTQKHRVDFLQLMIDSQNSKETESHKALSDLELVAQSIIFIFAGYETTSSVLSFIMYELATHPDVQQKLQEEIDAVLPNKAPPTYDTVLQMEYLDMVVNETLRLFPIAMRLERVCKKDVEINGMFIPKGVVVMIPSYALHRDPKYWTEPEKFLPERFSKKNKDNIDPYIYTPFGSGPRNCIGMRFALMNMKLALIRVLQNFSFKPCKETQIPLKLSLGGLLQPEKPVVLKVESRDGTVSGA

CN(C)CCN1CCN(c2nc(-c3ccncc3)nc3c2CN(Cc2ccccc2)CC3)CC1
solubility at 24 h, 250 µM [1]: 250 µM (≈ 114 µg/mL) | permeability [2]: permeable | remaining at 1 h [3]: 21% | Emax [4]: inactive | Emax [5]: inactive

CN1CCN(CCCNc2nc(-c3ccncc3)nc3c2CN(Cc2ccccc2)CC3)CC1
solubility at 24 h, 250 µM [1]: 250 µM (≈ 114 µg/mL) | permeability [2]: permeable | remaining at 1 h [3]: 13% | Emax [4]: inactive | Emax [5]: inactive

CN(C)CCN1CCN(c2nc(-c3ccccn3)nc3c2CN(Cc2ccsc2)CC3)CC1
solubility at 24 h, 250 µM [1]: 235 µM (≈ 109 µg/mL) | permeability [2]: permeable | remaining at 1 h [3]: 66% | Emax [4]: 79.8% | EC50 [6]: 200 nM | Emax [5]: inactive

COc1ccc(CN2CCc3nc(-c4ccccn4)nc(N4CCN(CC(N)=O)CC4)c3C2)cc1
solubility at 24 h, 250 µM [1]: 217 µM (≈ 103 µg/mL) | permeability [2]: permeable | remaining at 1 h [3]: 79% | Emax [4]: 35.9% | EC50 [6]: 2300 nM | Emax [5]: 36.8% | EC50 [7]: 10900 nM

NC(=O)CN1CCN(c2nc(-c3cccnc3)nc3c2CN(Cc2ccccc2)CC3)CC1
solubility at 24 h, 250 µM [1]: 156 µM (≈ 69.2 µg/mL) | permeability [2]: permeable | remaining at 1 h [3]: 17% | Emax [4]: inactive | Emax [5]: inactive

CC(C)c1ccc(CN2CCc3nc(-c4ccccn4)nc(N4CCN(CCN(C)C)CC4)c3C2)cc1
solubility at 24 h, 250 µM [1]: 186 µM (≈ 92.9 µg/mL) | permeability [2]: permeable | remaining at 1 h [3]: 58% | Emax [4]: 57.2% | EC50 [6]: 300 nM | Emax [5]: inactive

COc1ccc(CN2CCc3nc(-c4ccccn4)nc(N4CCN(CCO)CC4)c3C2)cc1
solubility at 24 h, 250 µM [1]: 124 µM (≈ 57.1 µg/mL) | permeability [2]: permeable | remaining at 1 h [3]: 97% | Emax [4]: 107% | EC50 [6]: 400 nM | Emax [5]: inactive

CCN(C(C)=O)C1CCN(c2nc(-c3ccccn3)nc3c2CN(Cc2ccc(OC)cc2)CC3)C1 (stereo not given)
solubility at 24 h, 250 µM [1]: 218 µM (≈ 106 µg/mL) | permeability [2]: permeable | remaining at 1 h [3]: 61% | Emax [4]: 36.9% | EC50 [6]: 300 nM | Emax [5]: inactive

CN(C)CCN1CCN(c2nc(-c3cccnc3)nc3c2CN(Cc2ccccc2)CC3)CC1
solubility at 24 h, 250 µM [1]: 247 µM (≈ 113 µg/mL) | permeability [2]: permeable | remaining at 1 h [3]: 41% | Emax [4]: inactive | Emax [5]: inactive

CN(C)CCN1CCN(c2nc(-c3ccccn3)nc3c2CN(Cc2ccccc2)CC3)CC1
solubility at 24 h, 250 µM [1]: 218 µM (≈ 99.8 µg/mL) | permeability [2]: permeable | remaining at 1 h [3]: 100% | Emax [4]: 41.3% | EC50 [6]: 1500 nM | Emax [5]: 57% | EC50 [7]: 11700 nM

NC(=O)C1CCN(c2nc(-c3cccnc3)nc3c2CN(Cc2ccccc2)CC3)CC1
solubility at 24 h, 250 µM [1]: 224 µM (≈ 96 µg/mL) | permeability [2]: permeable | remaining at 1 h [3]: 22% | Emax [4]: inactive | Emax [5]: inactive

COc1ccc(CN2CCc3nc(-c4ccccn4)nc(N4CCN(CCN(C)C)CC4)c3C2)cc1
solubility at 24 h, 250 µM [1]: 229 µM (≈ 112 µg/mL) | permeability [2]: permeable | remaining at 1 h [3]: 70% | Emax [4]: inactive | Emax [5]: inactive

CN(C)CCN1CCN(c2nc(-c3ccccn3)nc3c2CN(CC2CCCCC2)CC3)CC1
solubility at 24 h, 250 µM [1]: 191 µM (≈ 88.6 µg/mL) | permeability [2]: permeable | remaining at 1 h [3]: 65% | Emax [4]: 41% | EC50 [6]: 900 nM | Emax [5]: inactive

COc1ccc(CN2CCc3nc(-c4ccccn4)nc(NCCCn4ccnc4)c3C2)cc1
solubility at 24 h, 250 µM [1]: 217 µM (≈ 98.9 µg/mL) | permeability [2]: permeable | remaining at 1 h [3]: 28% | Emax [4]: 40.6% | EC50 [6]: 200 nM | Emax [5]: inactive

CN1CCN(CCCNc2nc(-c3cccnc3)nc3c2CN(Cc2ccccc2)CC3)CC1
solubility at 24 h, 250 µM [1]: 234 µM (≈ 107 µg/mL) | permeability [2]: permeable | remaining at 1 h [3]: 15% | Emax [4]: inactive | Emax [5]: inactive

CCN(C(C)=O)C1CCN(c2nc(-c3ccccn3)nc3c2CN(Cc2ccc(Cl)cc2)CC3)C1 (stereo not given)
solubility at 24 h, 250 µM [1]: 223 µM (≈ 110 µg/mL) | permeability [2]: permeable | remaining at 1 h [3]: 3% | Emax [4]: inactive | Emax [5]: inactive

Fc1ccc(CN2CCc3nc(-c4ccccn4)nc(NCCN4CCCC4)c3C2)cc1
solubility at 24 h, 250 µM [1]: 196 µM (≈ 84.8 µg/mL) | permeability [2]: permeable | remaining at 1 h [3]: 71% | Emax [4]: 40% | EC50 [6]: 200 nM | Emax [5]: 40.6% | EC50 [7]: 500 nM

CN(C)CCN1CCN(c2nc(-c3ccccn3)nc3c2CN(C(=O)c2ccccc2)CC3)CC1
solubility at 24 h, 250 µM [1]: 244 µM (≈ 115 µg/mL) | permeability [2]: permeable | remaining at 1 h [3]: 100% | Emax [4]: inactive | Emax [5]: inactive

CN(C)CCN1CCN(c2nc(-c3ccccn3)nc3c2CN(S(=O)(=O)c2ccccc2)CC3)CC1
solubility at 24 h, 250 µM [1]: 195 µM (≈ 99 µg/mL) | permeability [2]: permeable | remaining at 1 h [3]: 84% | Emax [4]: inactive | Emax [5]: inactive

CN(C)CCN1CCN(c2nc(-c3ccccn3)nc3c2CN(Cc2ccc(F)cc2)CC3)CC1
solubility at 24 h, 250 µM [1]: 231 µM (≈ 110 µg/mL) | permeability [2]: permeable | remaining at 1 h [3]: 82% | Emax [4]: inactive | Emax [5]: inactive

CC(=O)NCCNc1nc(-c2ccccn2)nc2c1CN(Cc1ccc(F)cc1)CC2
solubility at 24 h, 250 µM [1]: 226 µM (≈ 95 µg/mL) | permeability [2]: permeable | remaining at 1 h [3]: 80% | Emax [4]: 73.8% | EC50 [6]: 200 nM | Emax [5]: 44.3% | EC50 [7]: 400 nM

COc1ccc(CN2CCc3nc(-c4ccccn4)nc(N4CCC(C(N)=O)CC4)c3C2)cc1
solubility at 24 h, 250 µM [1]: 224 µM (≈ 103 µg/mL) | permeability [2]: permeable | remaining at 1 h [3]: 78% | Emax [4]: 86.6% | EC50 [6]: 3500 nM | Emax [5]: inactive
